Columns and labels:
[1] = test system: MCF7; assay: Antiproliferative activity against human MCF7 cells harboring PI3CA E545K mutant after 72 hrs by MTT assay; assay type: functional, cell-based; conditions: MCF7, 72 h
Method in brief: (§1)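 Cells were grown as monolayers in DMEM + 10% FBS at 37 °C, 5% CO2, and seeded at 3000-5000/well, 24 h before dosing. They were exposed 72 h to final 10.0, 5.0, 1.0 and 0.5 μM. MTT (5 mg/mL in PBS) was then added for 4 h at 37 °C, formazan dissolved in DMSO and read at 570 nm. Three experiments in triplicate; IC50 derived from inhibition ratios.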

[2] = test system: HCT-116; assay: Antiproliferative activity against human HCT116 cells harboring PI3CA H1047R mutant after 72 hrs by MTT assay; assay type: functional, cell-based; conditions: HCT-116, 72 h; method in brief: as §1
[3] = target: PI3K p110 beta/p85 alpha (Homo sapiens, UniProt P42338); assay: Inhibition of P110beta/p85alpha (unknown origin) using L-alpha-phosphatidylinositol as substrate after 40 mins by ATP depletion assay; assay type: protein-complex assay
Chain of PI3K p110 beta/p85 alpha (P27986 whole entry): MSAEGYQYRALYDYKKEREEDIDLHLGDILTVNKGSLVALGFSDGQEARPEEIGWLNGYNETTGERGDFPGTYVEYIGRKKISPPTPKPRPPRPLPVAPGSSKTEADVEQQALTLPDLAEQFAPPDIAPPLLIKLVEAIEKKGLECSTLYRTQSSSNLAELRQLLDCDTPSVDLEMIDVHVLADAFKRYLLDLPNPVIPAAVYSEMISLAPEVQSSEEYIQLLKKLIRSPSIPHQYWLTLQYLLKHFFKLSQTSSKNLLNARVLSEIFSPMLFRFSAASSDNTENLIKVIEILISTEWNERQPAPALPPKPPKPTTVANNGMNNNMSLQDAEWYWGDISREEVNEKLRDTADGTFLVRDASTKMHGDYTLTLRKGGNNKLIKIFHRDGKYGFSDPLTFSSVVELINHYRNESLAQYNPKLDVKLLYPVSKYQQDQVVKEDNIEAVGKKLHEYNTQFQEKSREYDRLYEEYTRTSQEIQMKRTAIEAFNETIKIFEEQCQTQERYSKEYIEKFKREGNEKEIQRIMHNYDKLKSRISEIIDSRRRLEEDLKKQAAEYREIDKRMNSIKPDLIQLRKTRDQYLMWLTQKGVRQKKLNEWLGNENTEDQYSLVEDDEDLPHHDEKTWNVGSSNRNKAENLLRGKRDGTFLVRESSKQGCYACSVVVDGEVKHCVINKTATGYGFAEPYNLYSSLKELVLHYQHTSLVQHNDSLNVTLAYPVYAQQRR
Chain of PI3K p110 beta/p85 alpha (P42338 whole entry): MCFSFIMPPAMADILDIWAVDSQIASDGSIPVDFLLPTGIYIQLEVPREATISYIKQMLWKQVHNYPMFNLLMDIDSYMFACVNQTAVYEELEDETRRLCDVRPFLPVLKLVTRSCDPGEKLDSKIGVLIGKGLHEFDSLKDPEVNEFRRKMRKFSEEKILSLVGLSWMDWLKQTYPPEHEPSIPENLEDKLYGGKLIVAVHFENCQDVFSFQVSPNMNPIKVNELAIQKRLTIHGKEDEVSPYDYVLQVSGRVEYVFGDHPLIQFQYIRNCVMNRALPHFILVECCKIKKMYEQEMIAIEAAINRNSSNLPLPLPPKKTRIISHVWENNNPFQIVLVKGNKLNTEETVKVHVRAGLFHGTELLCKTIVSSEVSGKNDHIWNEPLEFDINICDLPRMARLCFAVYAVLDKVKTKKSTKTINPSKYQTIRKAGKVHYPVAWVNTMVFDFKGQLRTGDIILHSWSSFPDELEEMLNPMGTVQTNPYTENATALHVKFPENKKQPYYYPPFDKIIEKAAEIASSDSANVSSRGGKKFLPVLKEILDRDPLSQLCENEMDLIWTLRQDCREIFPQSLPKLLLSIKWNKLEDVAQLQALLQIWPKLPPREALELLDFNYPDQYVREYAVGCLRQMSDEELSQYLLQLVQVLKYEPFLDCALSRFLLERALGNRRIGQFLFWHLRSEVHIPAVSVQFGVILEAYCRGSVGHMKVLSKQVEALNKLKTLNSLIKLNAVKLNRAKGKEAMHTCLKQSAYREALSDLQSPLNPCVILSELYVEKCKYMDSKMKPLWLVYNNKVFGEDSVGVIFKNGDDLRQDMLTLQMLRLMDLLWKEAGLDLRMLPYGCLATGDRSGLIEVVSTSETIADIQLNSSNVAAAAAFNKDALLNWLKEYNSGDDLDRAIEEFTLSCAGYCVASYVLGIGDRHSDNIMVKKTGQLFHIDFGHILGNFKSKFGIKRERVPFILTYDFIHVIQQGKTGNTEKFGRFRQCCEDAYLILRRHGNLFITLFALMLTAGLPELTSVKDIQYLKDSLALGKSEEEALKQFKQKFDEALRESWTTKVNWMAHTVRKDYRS

[4] = target: PI3-kinase p110-alpha/p85-alpha (Homo sapiens, UniProt P42336); assay: Inhibition of P110alpha/p85alpha (unknown origin) using L-alpha-phosphatidylinositol as substrate after 40 mins by ATP depletion assay; assay type: protein-complex assay
Chain of PI3-kinase p110-alpha/p85-alpha (P27986 whole entry): as the sequence (P27986 whole entry) above
Chain of PI3-kinase p110-alpha/p85-alpha (P42336 whole entry): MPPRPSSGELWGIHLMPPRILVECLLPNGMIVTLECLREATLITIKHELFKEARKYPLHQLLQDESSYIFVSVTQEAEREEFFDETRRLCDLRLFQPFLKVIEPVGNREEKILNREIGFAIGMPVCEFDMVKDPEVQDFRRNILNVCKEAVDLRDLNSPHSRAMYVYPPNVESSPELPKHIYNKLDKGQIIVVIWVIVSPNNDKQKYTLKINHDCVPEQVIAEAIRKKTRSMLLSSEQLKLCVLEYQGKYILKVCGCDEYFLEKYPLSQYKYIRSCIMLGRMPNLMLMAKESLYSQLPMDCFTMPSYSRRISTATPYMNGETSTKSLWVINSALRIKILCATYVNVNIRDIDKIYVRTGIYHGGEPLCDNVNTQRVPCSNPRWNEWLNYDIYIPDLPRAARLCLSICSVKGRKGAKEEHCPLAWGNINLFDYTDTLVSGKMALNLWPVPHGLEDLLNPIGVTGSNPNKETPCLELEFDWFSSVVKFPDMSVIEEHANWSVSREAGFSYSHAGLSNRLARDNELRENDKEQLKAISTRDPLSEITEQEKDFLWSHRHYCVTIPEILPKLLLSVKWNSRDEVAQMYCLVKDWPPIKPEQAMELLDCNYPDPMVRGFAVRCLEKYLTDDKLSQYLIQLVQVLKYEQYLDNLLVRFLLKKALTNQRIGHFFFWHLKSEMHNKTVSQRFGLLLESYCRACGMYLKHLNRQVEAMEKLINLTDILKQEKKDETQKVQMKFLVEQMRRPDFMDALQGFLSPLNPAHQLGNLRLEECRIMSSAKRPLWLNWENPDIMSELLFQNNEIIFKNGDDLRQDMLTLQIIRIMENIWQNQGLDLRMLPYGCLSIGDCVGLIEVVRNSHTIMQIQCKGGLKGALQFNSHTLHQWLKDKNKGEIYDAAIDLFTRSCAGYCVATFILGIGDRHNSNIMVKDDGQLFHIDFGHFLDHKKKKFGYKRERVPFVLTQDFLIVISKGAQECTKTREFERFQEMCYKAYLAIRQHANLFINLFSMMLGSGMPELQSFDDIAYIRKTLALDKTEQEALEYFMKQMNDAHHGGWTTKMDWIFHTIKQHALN

[5] = target: PI3-kinase subunit gamma/Phosphoinositide 3-kinase regulatory subunit 5 (Homo sapiens, UniProt P48736); assay: Inhibition of P110gamma/PIK3R5 (unknown origin) using L-alpha-phosphatidylinositol as substrate after 40 mins by ATP depletion assay; assay type: protein-complex assay
[6] = target: PI3-kinase p110-delta/p85-alpha (Homo sapiens, UniProt O00329); assay: Inhibition of P110delta/p85alpha (unknown origin) using L-alpha-phosphatidylinositol as substrate after 40 mins by ATP depletion assay; assay type: protein-complex assay
Chain of PI3-kinase p110-delta/p85-alpha (P27986 whole entry): as the sequence (P27986 whole entry) above
Chain of PI3-kinase p110-delta/p85-alpha (O00329 whole entry): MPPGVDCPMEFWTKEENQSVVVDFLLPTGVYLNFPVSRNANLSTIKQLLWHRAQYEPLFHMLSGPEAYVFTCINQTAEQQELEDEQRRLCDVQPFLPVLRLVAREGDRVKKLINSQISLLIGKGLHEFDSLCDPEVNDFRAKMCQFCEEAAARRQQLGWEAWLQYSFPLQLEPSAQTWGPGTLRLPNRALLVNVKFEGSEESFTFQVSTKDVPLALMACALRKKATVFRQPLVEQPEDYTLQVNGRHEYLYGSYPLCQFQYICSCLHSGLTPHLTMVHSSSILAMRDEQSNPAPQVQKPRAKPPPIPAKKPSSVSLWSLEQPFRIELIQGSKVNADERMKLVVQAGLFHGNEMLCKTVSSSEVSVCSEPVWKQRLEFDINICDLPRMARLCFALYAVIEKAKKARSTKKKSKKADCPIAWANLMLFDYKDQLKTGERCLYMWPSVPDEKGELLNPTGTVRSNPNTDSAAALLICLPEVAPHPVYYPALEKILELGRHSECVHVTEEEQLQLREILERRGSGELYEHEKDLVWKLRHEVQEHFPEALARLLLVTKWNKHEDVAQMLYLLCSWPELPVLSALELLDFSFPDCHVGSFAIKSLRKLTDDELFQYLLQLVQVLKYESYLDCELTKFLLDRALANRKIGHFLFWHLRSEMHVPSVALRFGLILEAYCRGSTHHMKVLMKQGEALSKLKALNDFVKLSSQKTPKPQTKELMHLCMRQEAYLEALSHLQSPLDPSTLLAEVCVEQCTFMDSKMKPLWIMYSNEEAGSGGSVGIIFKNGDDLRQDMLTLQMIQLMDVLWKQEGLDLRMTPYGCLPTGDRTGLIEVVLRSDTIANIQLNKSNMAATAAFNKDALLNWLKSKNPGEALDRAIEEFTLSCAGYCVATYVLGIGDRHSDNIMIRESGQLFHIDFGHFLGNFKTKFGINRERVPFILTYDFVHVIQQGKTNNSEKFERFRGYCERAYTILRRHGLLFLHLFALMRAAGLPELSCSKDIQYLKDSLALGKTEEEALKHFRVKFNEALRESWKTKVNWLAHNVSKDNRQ

[7] = target: PI3-kinase p110-alpha/p85-alpha (Homo sapiens) (UniProt P27986+P42336); assay: Ratio of BEZ235 IC50 to compound IC50 for P110alpha/p85alpha (unknown origin) using L-alpha-phosphatidylinositol as substrate after 40 mins by ATP depletion assay; assay type: protein-complex assay
[8] = target: Serine/threonine-protein kinase mTOR (Homo sapiens, UniProt P42345); assay: Inhibition of mTOR (unknown origin) using L-alpha-phosphatidylinositol as substrate after 40 mins by ATP depletion assay
[9] = test system: CCRF S-180; assay: Anticancer activity against mouse S180 cells homografted in mouse assessed as tumor growth inhibition at 40 mg/kg, po qd for 8 days measured on day 9 post dose relative to vehicle-treated control; assay type: functional; conditions: CCRF S-180, po, read-out: TGI
Method in brief: (§2)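 3×10^6 S-180 cells injected s.c. into mouse flank (mice 19.5 ± 1.8 g); randomized, 8 per group. Dosing began next day, oral once daily for 8 days in DMSO:PEG400:5% glucose injection (1:7:2, v/v/v); vehicle group got equal solvent volume. Mice sacrificed Day 9, tumors weighed, and tumor-weight inhibitory ratio calculated versus solvent group.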

[10] = test system: CCRF S-180; assay: Anticancer activity against mouse S180 cells homografted in mouse assessed as tumor growth inhibition at 20 mg/kg, po qd for 8 days measured on day 9 post dose relative to vehicle-treated control; assay type: functional; conditions: CCRF S-180, po, read-out: TGI; method in brief: as §2
[11] = test system: Mus musculus; assay: Toxicity in mouse S180 cells homografted mouse assessed as reduction of body weight at 20 to 40 mg/kg, po qd for 8 days; assay type: organism-based; conditions: in vivo, 192 h
Method in brief: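 S-180 sarcoma-bearing mice (3×10^6 cells s.c., flank; 8 per group) given oral doses once daily for 8 days in DMSO:PEG400:5% glucose injection (1:7:2, v/v/v), starting the day after implantation; solvent-only group as control. Body weight recorded daily through sacrifice on Day 9.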

IC50 [1] [nM]	IC50 [2] [nM]	Structure (SMILES)	further results
3930	4060	CCCCn1cnc2ccc(-c3cnc(OC)c(NS(=O)(=O)c4ccc(F)cc4)c3)cc2c1=O	–
4140	2020	COc1ncc(-c2ccc3ncn(CCN4CCOCC4)c(=O)c3c2)cc1NS(=O)(=O)c1ccc(Cl)cc1	–
1030	670	COc1ncc(-c2ccc3ncn([C@H]4CCN(CC5CC5)C4)c(=O)c3c2)cc1NS(=O)(=O)c1ccc(F)cc1	IC50 [3]: 24 nM; IC50 [4]: 6.7 nM; IC50 [5]: 181 nM; IC50 [6]: 21 nM; Ratio IC50 [7]: 10; IC50 [8]: 114 nM
3340	2800	COc1ccc(Cn2cnc3ccc(-c4cnc(OC)c(NS(=O)(=O)c5ccc(F)cc5)c4)cc3c2=O)cc1	–
2520	1250	COc1ncc(-c2ccc3ncn([C@H]4CCN(C(C)=O)C4)c(=O)c3c2)cc1NS(=O)(=O)c1ccc(F)cc1	–
3480	1350	COc1ncc(-c2ccc3ncn(CCN4CCOCC4)c(=O)c3c2)cc1NS(=O)(=O)c1ccc(C)cc1	–
1090	560	Cn1c(=O)n(-c2ccc(C(C)(C)C#N)cc2)c2c3cc(-c4cnc5ccccc5c4)ccc3ncc21 [DACTOLISIB]	–
2950	2750	COc1ncc(-c2ccc3ncn(CCN4CCCCC4)c(=O)c3c2)cc1NS(=O)(=O)c1ccc(F)cc1	–
2730	1350	COc1ncc(-c2ccc3ncn(C4CCN(C(=O)C5CC5)CC4)c(=O)c3c2)cc1NS(=O)(=O)c1ccc(F)cc1	–
2030	4880	COc1ncc(-c2ccc3ncn([C@@H]4CCN(CC5CC5)C4)c(=O)c3c2)cc1NS(=O)(=O)c1ccc(F)cc1	–
2260	6090	COc1ncc(-c2ccc3ncn([C@@H]4CCN(C(=O)C5CC5)C4)c(=O)c3c2)cc1NS(=O)(=O)c1ccc(F)cc1	–
2730	660	COc1ncc(-c2ccc3ncn([C@H]4CCN(C(=O)OC(C)(C)C)C4)c(=O)c3c2)cc1NS(=O)(=O)c1ccc(F)cc1	–
3490	1420	COc1ncc(-c2ccc3ncn(-c4ccc(CN5CCOCC5)cc4)c(=O)c3c2)cc1NS(=O)(=O)c1ccc(F)cc1	–
2260	1220	COc1ncc(-c2ccc3ncn(C4CCN(CC5CC5)CC4)c(=O)c3c2)cc1NS(=O)(=O)c1ccc(F)cc1	–
3720	2690	COc1ncc(-c2ccc3ncn(CCN(C)C)c(=O)c3c2)cc1NS(=O)(=O)c1ccc(F)cc1	–
1670	1150	COc1ncc(-c2ccc3ncn(C4CCNCC4)c(=O)c3c2)cc1NS(=O)(=O)c1ccc(F)cc1	–

IC50 [1] [nM]	IC50 [2] [nM]	Structure (SMILES)	further results
1620	600	COc1ncc(-c2ccc3ncn([C@H]4CCN(C(=O)C5CCOCC5)C4)c(=O)c3c2)cc1NS(=O)(=O)c1ccc(F)cc1	–
5900	4740	COc1ncc(-c2ccc3ncn(Cc4ccccc4)c(=O)c3c2)cc1NS(=O)(=O)c1ccc(F)cc1	–
2630	1300	COc1ncc(-c2ccc3ncn(C4CCN(C(C)=O)CC4)c(=O)c3c2)cc1NS(=O)(=O)c1ccc(F)cc1	–
1840	2950	COc1ncc(-c2ccc3ncn(Cc4ccncc4)c(=O)c3c2)cc1NS(=O)(=O)c1ccc(F)cc1	–
4600	1250	COc1ncc(-c2ccc3ncn(-c4ccc(CN5CCN(C)CC5)cc4)c(=O)c3c2)cc1NS(=O)(=O)c1ccc(F)cc1	–
2770	1460	COc1ncc(-c2ccc3ncn([C@H]4CCNC4)c(=O)c3c2)cc1NS(=O)(=O)c1ccc(F)cc1	–
3000	1450	COc1ncc(-c2ccc3ncn(CCN4CCN(C)CC4)c(=O)c3c2)cc1NS(=O)(=O)c1ccc(F)cc1	–
3200	1820	COc1ncc(-c2ccc3ncn(CCN4CCOCC4)c(=O)c3c2)cc1NS(=O)(=O)c1ccc(F)cc1	–
3820	2640	COc1ncc(-c2ccc3ncn(CCN4CCCC4)c(=O)c3c2)cc1NS(=O)(=O)c1ccc(F)cc1	–
2590	1030	CCN(CC)CCn1cnc2ccc(-c3cnc(OC)c(NS(=O)(=O)c4ccc(F)cc4F)c3)cc2c1=O	–
2450	4720	COc1ncc(-c2ccc3ncn([C@@H]4CCN(C(C)=O)C4)c(=O)c3c2)cc1NS(=O)(=O)c1ccc(F)cc1	–
2360	710	COc1ncc(-c2ccc3ncn([C@H]4CCN(C(=O)C5CC5)C4)c(=O)c3c2)cc1NS(=O)(=O)c1ccc(F)cc1	inhibition in vivo at 40 mg/kg [9]: 58%; IC50 [3]: 209 nM; IC50 [4]: 7.3 nM; IC50 [5]: 116 nM; IC50 [6]: 106 nM; Ratio IC50 [7]: 10; IC50 [8]: 208 nM; inhibition in vivo at 20 mg/kg [10]: 34.5%; Activity [11]: Toxic
4360	1530	COc1ncc(-c2ccc3ncn(C4CCN(C(=O)OC(C)(C)C)CC4)c(=O)c3c2)cc1NS(=O)(=O)c1ccc(F)cc1	–
1780	1290	COc1ncc(-c2ccc3ncn(Cc4cccnc4)c(=O)c3c2)cc1NS(=O)(=O)c1ccc(F)cc1	–
2900	960	COc1ncc(-c2ccc3ncn(C4CCN(C(=O)C5CCOCC5)CC4)c(=O)c3c2)cc1NS(=O)(=O)c1ccc(F)cc1	–
2340	1200	CCN(CC)CCn1cnc2ccc(-c3cnc(OC)c(NS(=O)(=O)c4ccc(F)cc4)c3)cc2c1=O	–
